# Laboratory results taken from ChEMBL document CHEMBL5154918, “Synthesis and Biological Characterization of a Series of 2-Sulfonamidebenzamides as Allosteric Modulators of MrgX1” (ACS Med Chem Lett, 2022).
# What was measured:
# [1] = biological target: T1, Mas-related G-protein coupled receptor member X1 (Homo sapiens, UniProt Q96LB2); experiment: Positive allosteric modulator activity at human MRGPRX1 expressed in HEK293 cells in presence of BAM8-22 by Fluo4-dye based FLIPR assay; type: cell-based
# How it was run: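 HEK293 cells expressing MrgX1. Compounds tested in the presence of 10 nM BAM8-22. Emax normalized to control compound ML382; mean ± SEM of n = 2 experiments.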
# [2] = biological target: T1, Mas-related G-protein coupled receptor member X1; experiment: Positive allosteric modulator activity at human MRGPRX1 expressed in HEK293 cells assessed as maximal efficacy at 5 uM in presence of BAM8-22 by Fluo4-dye based FLIPR assay relative to control; type: cell-based
# [3] = Plasma protein binding in human assessed as unbound fraction; type: ADME, cell-free; conditions: read-out: PPB
# How it was run: (§1)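 Equilibrium dialysis in human and mouse plasma; results expressed as […] fraction unbound.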
# [4] = Plasma protein binding in mouse assessed as unbound fraction; type: ADME, cell-free; conditions: read-out: PPB; how it was run: as §1
# [5] = Microsomal stability in mouse liver microsomes assessed as intrinsic clearance; type: ADME, Microsome; conditions: read-out: CLH
# How it was run: (§2)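 Intrinsic clearance measured in human and mouse liver microsomes. Hepatic clearance predicted from it with the well-stirred organ CL model, binding terms excluded.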
# [6] = Microsomal stability in human liver microsomes assessed as intrinsic clearance; type: ADME, Microsome; conditions: read-out: CLH; how it was run: as §2
# [7] = filed as positive allosteric modulator
# T1 sequence (Q96LB2 whole entry): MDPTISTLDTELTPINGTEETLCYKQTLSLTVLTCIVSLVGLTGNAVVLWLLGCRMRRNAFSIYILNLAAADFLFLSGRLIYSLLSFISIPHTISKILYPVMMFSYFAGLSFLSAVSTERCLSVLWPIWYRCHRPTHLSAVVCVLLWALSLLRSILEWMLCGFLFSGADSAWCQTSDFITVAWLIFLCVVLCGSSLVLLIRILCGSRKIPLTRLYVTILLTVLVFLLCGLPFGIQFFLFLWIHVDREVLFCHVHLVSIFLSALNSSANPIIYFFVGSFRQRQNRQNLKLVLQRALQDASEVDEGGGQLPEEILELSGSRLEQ
Structure (SMILES),EC50 [1],Emax [2],"Emax [2, 7]",other results
O=C(Nc1cccc2c1OCCO2)c1ccccc1NS(=O)(=O)C1CC1,9010 nM,37.9%,,
CCOc1ccccc1NC(=O)c1ccc(Cl)cc1NS(=O)(=O)C1CC1,,36.1%,,
CCOc1ccccc1NC(=O)c1ccc2ccccc2c1NS(=O)(=O)C1CC1,,8.9%,,
CCOc1ccccc1NC(=O)c1cc(F)ccc1NS(=O)(=O)CC,98 nM,,107%,fraction unbound [3]: 0.002; fraction unbound [4]: 0.041; CLint scaled [5]: 269 mL/min/kg; CLint scaled [6]: 36 mL/min/kg
CCS(=O)(=O)Nc1ccc(C)cc1C(=O)Nc1ccccc1OCC(F)(F)F,,,58.4%,
CC1(C)Oc2cccc(NC(=O)c3ccccc3NS(=O)(=O)C3CC3)c2O1,,-25.6%,,
CCOc1ccccc1NC(=O)c1cc2ccccc2cc1NS(=O)(=O)C1CC1,,29.7%,,
O=C(Nc1ccccc1OCC(F)(F)F)c1ccc(F)cc1NS(=O)(=O)C1CC1,,29.1%,,
O=C(Nc1cccc2occc12)c1ccccc1NS(=O)(=O)C1CC1,14200 nM,,53.4%,
O=C(Nc1ccccc1OC1CCCC1)c1ccccc1NS(=O)(=O)C1CC1,3140 nM,,80.1%,
CCOc1ccc(F)cc1NC(=O)c1cc(Cl)ccc1NS(=O)(=O)C1CC1,55 nM,,104%,fraction unbound [3]: 0.001; fraction unbound [4]: 0.003; CLint scaled [5]: > 2400 mL/min/kg; CLint scaled [6]: 138 mL/min/kg
Cc1cc2cccc(NC(=O)c3ccccc3NS(=O)(=O)C3CC3)c2o1,1040 nM,,66.3%,fraction unbound [3]: < 0.003; fraction unbound [4]: 0.026; CLint scaled [5]: 1460 mL/min/kg; CLint scaled [6]: 74.9 mL/min/kg
CCOc1ccc(F)cc1NC(=O)c1ccccc1NS(=O)(=O)CC,285 nM,,74%,
CCOc1ccccc1NC(=O)c1cc(C)ccc1NS(=O)(=O)CC,217 nM,,108%,
CCOc1ccccc1NC(=O)c1ncccc1NS(=O)(=O)C1CC1,,0.1%,,
CCOc1cccc2nc(-c3ccccc3NS(=O)(=O)C3CC3)[nH]c12,,23.8%,,
CCOc1ccccc1Nc1nn(S(=O)(=O)C2CC2)c2cccnc12,,1.9%,,
CCOc1ccc(F)cc1NC(=O)c1cc(F)ccc1NS(=O)(=O)CC,31 nM,,136%,fraction unbound [3]: 0.002; fraction unbound [4]: 0.001; CLint scaled [5]: 1240 mL/min/kg; CLint scaled [6]: 69.1 mL/min/kg
CCOC1CCCCC1NC(=O)c1ccccc1NS(=O)(=O)C1CC1 (stereo not drawn),,24.2%,,
CCS(=O)(=O)Nc1ccc(Cl)cc1C(=O)Nc1ccccc1OCC(F)(F)F,366 nM,,89.5%,
CCOc1ccccc1CNC(=O)c1ccccc1NS(=O)(=O)C1CC1,,12.7%,,
O=C(Nc1ccccc1OCC(F)(F)F)c1cc(Cl)ccc1NS(=O)(=O)C1CC1,915 nM,,103%,
COCCOc1ccccc1NC(=O)c1ccccc1NS(=O)(=O)C1CC1,,20.7%,,
CCS(=O)(=O)Nc1ccccc1C(=O)Nc1ccc(F)cc1OCC(F)(F)F,1400 nM,,91.4%,fraction unbound [3]: 0.005; fraction unbound [4]: 0.021; CLint scaled [5]: 1210 mL/min/kg; CLint scaled [6]: 80 mL/min/kg
CCOc1ccccc1NC(=O)c1cc(Cl)ccc1NS(=O)(=O)C1CC1,54 nM,,110%,fraction unbound [3]: 0.001; fraction unbound [4]: 0.001; CLint scaled [5]: 1470 mL/min/kg; CLint scaled [6]: 130 mL/min/kg
CCS(=O)(=O)Nc1ccc(F)cc1C(=O)Nc1ccccc1OCC(F)(F)F,435 nM,,100%,
O=C(Nc1ccccc1OCC(F)(F)F)c1cc(F)ccc1NS(=O)(=O)C1CC1,,,59.8%,
CCOc1ccccc1-c1nnc(-c2ccccc2NS(=O)(=O)C2CC2)[nH]1,,7.5%,,
CCOc1ccccc1Nc1nn(S(=O)(=O)C2CC2)c2ccccc12,,-5.7%,,
O=C(Nc1ccc2c(c1)OCCO2)c1ccccc1NS(=O)(=O)C1CC1,,2.1%,,
